An excerpt weighted towards active compounds, which were near 2.9% of everything screened.
S100A4 MyoIIA – blocks human S100A4 binding to myosin IIA peptide | P26447 | S100A4/TAMRA-MyoIIA peptide fluorescence polarization | inhibition, % at 10.7 µM | actives 0.14% (n = 360,000) | AID 652163;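 active = mean inhibition of at least 70% across replicates, with every replicate also reaching that level; inconclusive = mean inhibition reaches 70% but some replicates fall short; inactive = mean inhibition below 70%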
Target sequence (P26447 whole entry, looked up): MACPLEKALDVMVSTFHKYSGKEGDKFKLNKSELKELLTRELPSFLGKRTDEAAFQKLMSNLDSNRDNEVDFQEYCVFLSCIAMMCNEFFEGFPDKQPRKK
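Test system: S100A4 monomer protein; Medium: HEPES pH 7.2 with CaCl2, KCl, NaCl, DTT, Triton; Probe or stimulus: TAMRA-labelled myosin IIA heavy-chain peptide probe, 5 nM; Doses: one dose per compound; Times: polarization read 5 min after assay mix addition, stable 5–60 min; Benchmarks: neutral control DMSO, positive control TFP.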
SIRT5 inh – blocks human SIRT5 desuccinylation of peptide; inhibition, % at 15 µM; AID 652115; Purified SirT5, succinyl-peptide AMC, trypsin-coupled fluorescence; Q9NXA8; actives 1.1% (n = 330,000); in the data active = inhibition above about 15%; inconclusive = no clear call, values can overlap the other calls
Target sequence (Q9NXA8 whole entry, looked up): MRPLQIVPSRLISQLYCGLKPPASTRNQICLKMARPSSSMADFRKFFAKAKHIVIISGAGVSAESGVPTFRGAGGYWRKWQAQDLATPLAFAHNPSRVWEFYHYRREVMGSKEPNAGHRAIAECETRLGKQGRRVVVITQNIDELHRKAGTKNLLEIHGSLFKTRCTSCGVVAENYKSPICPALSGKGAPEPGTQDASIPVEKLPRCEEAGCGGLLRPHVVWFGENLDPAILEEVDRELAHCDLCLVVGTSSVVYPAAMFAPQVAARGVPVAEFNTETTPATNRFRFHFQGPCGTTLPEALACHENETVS
CAL PDZ FP-1 – inhibitors of human CAL PDZ peptide binding; purified CAL PDZ, TMR-peptide fluorescence polarization, 1 h; inhibition, % at 24.9 µM; actives 0.92% (n = 300,000);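 active = mean inhibition of at least 30% with at least half of replicates also reaching 30%; inconclusive = no clear call, values can overlap the other calls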;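 note: 0% = DMSO neutral control and 100% = excess unlabeled competitor peptide PRC23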
CAL PDZ FP-2 – inhibitors of human CAL PDZ peptide binding; AID 504414; purified CAL PDZ, TMR-peptide fluorescence polarization, 1 h; inhibition, % at 20 µM; Q9HD26; actives 0.02% (n = 330,000);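 active = highest replicate inhibition of at least 40%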;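 note: plate controls were DMSO neutral control wells for no effect and unlabeled competitor peptide control wells for full effect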
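Control set: unlabelled peptide and DMSO controls / Material: purified CerCALP PDZ construct / Timing: 1 h incubation at room temperature before polarization reading / Doses: 20 µM, one dose / Detection: fluorescence polarization (mP)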
ERAP1 HTS inh – inhibitors of human ERAP1 aminopeptidase. actives 0.15% (n = 340,000). AID 652197. Q9NZ08. inhibition, % at 10.7 µM. recombinant ERAP1, Leu-AMC fluorescence, 60 min;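 active = mean replicate inhibition of at least 30%, or all replicates individually reaching that 30% level; inactive = mean below 30% and not every replicate reaching it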;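 note: 0% = neutral control wells and 100% = L-leucinethiol positive control wells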
DENV2 CPE rescue – protects cells from dengue virus 2 cytopathic effect; CPE inhibition, % at 9.99 µM; DENV2-infected cells, cytopathic effect rescue, plate reader; actives 1.7% (n = 350,000); in the data active = CPE inhibition above about 20%, passing the limit was not always enough; inconclusive = no clear call, values can overlap the other calls; tested in BHK-21 cells;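 note: 0% = median of neutral control wells and 100% = median of positive control wells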
* marks the source's active call; other numbers are inactive results; ? = inconclusive; . = no result given; ! = a repeat was not active.

SMILES	S100A4 MyoIIA	SIRT5 inh	CAL PDZ FP-1	CAL PDZ FP-2	ERAP1 HTS inh	DENV2 CPE rescue
CC(C)NC(=O)NS(=O)(=O)c1cnccc1NC1CC2CCC1C2 (centres undefined)	.	.	69*	0	.	.
Cc1nn(C)c(C)c1C(C)NC(=O)c1cc(COc2ccc(F)c(F)c2)on1 (centres undefined)	1	-2	40*	0	3	2
CN(Cc1cccc(F)c1)C(=O)c1ccc2c(=O)n3c(nc2c1)CCC3	1	3	65*	0	-1	?
CCOC(=O)c1[nH]c(C)c(C(=O)OCC(=O)N2CC(=O)Nc3ccccc32)c1C	-3	0	-1	-1	-2	71*
COCCn1c(=S)[nH]c2sc3c(c2c1=O)CCC(C)C3 (centres undefined)	1	-4	-6	-3	2	0
O=C(c1ccc(NC2=NC3CS(=O)(=O)CC3S2)cc1)N1CCN(c2ccccc2)CC1 (centres undefined)	5	3	2	-1	-1	0
C[C@@H]1CCCCO[C@H](CN(C)Cc2ccncc2)[C@H](C)CN([C@@H](C)CO)C(=O)c2cc(NC(=O)Nc3ccc(C(F)(F)F)cc3)ccc2O1	7	8	.	.	0	0
Nc1ccc2nc(-c3cccc(-c4nc5ccc(N)cc5[nH]4)c3)[nH]c2c1	-6	17*	-2	-3	0	-4
O=C(CCN1CCCCC1)N[C@@H]1CC[C@@H](CCn2cc(-c3ccccc3)nn2)O[C@@H]1CO	9	0	.	.	-3	2
CCNc1nc(N)c(C(=C(C#N)C#N)c2ccccc2)s1	.	.	0	-3	.	.
COc1ccc(S(=O)(=O)Nc2ccc3c(c2)C(=O)N([C@H](C)CO)C[C@H](C)[C@H](CN(C)C)O3)cc1	11	-4	.	.	0	3
COc1ccc(NC(=O)N(C)C[C@H]2Oc3ccc(NC(=O)CCN4CCOCC4)cc3C(=O)N([C@@H](C)CO)C[C@@H]2C)cc1	1	-3	.	.	1	-7
O=S(=O)(c1ccccc1)N1CCCCN2[C@@H](CO)[C@H](c3ccc(C#CC4CCCC4)cc3)[C@@H]2C1	-3	7	.	.	2	8
O=C(O)c1ccccc1C(=O)N1N=C2/C(=C/c3cccc([N+](=O)[O-])c3)CCCC2C1c1cccc([N+](=O)[O-])c1 (centres undefined)	-1	24*	-1	14	-9	-15
CO[C@H]1CN(C)C(=O)c2cc(NS(=O)(=O)c3cccc(F)c3)ccc2OC[C@H](C)N(Cc2cc(F)ccc2F)C[C@@H]1C	9	16*	.	.	-1	-9
COc1ccc2nc(NN=Cc3cccc(C)n3)cc(C)c2c1	-11	.	.	.	-3	54*
O=C(N[C@@H]1CC[C@@H](CCn2cc(-c3ccc(F)cc3)nn2)O[C@@H]1CO)c1cnccn1	-29	15*	.	.	0	2
O=[N+]([O-])c1ccc(C[n+]2cccc(O)c2)cc1	-8	.	-1	-2	-3	67*
O=C(Nc1ccccc1N1CCOCC1)c1ccc(Cl)c(S(=O)(=O)NCc2ccco2)c1	-2	0	91*	1	-1	0
CCOc1ccc(CCNC(=O)C2CC(=O)N(CCc3ccccc3)C2)cc1OCC (centres undefined)	-3	6	0	-7	-6	-1
CCCNC(=O)N1CC2(C1)[C@H](c1ccccc1)[C@H](CO)N2Cc1ccc(F)cc1	0	-8	.	.	1	6
C[C@@H]1CN([C@H](C)CO)C(=O)c2cc(NC(=O)CCCN(C)C)ccc2O[C@@H](C)CCCCO[C@@H]1CN(C)S(=O)(=O)c1ccc(F)cc1	0	1	.	.	1	5
CO[C@@H]1CN(C)C(=O)c2cc(NS(=O)(=O)c3ccccc3)ccc2OC[C@@H](C)N(Cc2ccccn2)C[C@H]1C	-3	3	.	.	1	6
CCOC(=O)C1CCN(C(=O)Cn2cc(C(=O)OC)c3ccccc32)CC1	0	18*	1	0	-2	20
C[C@@H]1CCCCO[C@H](CN(C)Cc2ccncc2)[C@H](C)CN([C@@H](C)CO)C(=O)c2cc(NS(=O)(=O)c3ccccc3)ccc2O1	1	-2	.	.	-5	33*
SMILES	S100A4 MyoIIA	SIRT5 inh	CAL PDZ FP-1	CAL PDZ FP-2	ERAP1 HTS inh	DENV2 CPE rescue
O=C(C[C@H]1CC[C@@H](NS(=O)(=O)c2ccccc2)[C@H](CO)O1)NCc1ccncn1	-1	2	.	.	-2	-9
C[C@@H]1CCCCO[C@H](CN(C)C(=O)c2ccccc2)[C@@H](C)CN([C@H](C)CO)C(=O)c2cc(NS(=O)(=O)c3ccc(Cl)cc3)ccc2O1	54	14	.	.	-2	4
CN(CCCn1ccc(NC(=O)OCc2ccccc2)nc1=O)Cc1ccco1	-4	25*	.	.	8	-8
COCC#Cc1ccc([C@@H]2[C@H]3CN(Cc4cccnc4)CCCCN3[C@H]2CO)cc1	8	1	.	.	-1	-4
COc1ccc(Br)c(-c2nnc(CS(=O)(=O)c3ccccc3)o2)c1	-3	.	2	-2	2	9
CCCCNc1c(-c2ccc(-c3ccc(C(C)=O)cc3)c(OC)c2)nc2cc(C)ccn12	12	.	0	-1	.	61*
CN(Cc1nccn1C)C(=O)CC1C(=O)NCCN1Cc1ccccc1C(F)(F)F (centres undefined)	-2	17*	1	0	3	12
O=C(Nc1ccccc1Cl)c1sccc1-c1ccccc1	-4	79*	-5	-3	-3	-7
C[C@@H]1CN([C@@H](C)CO)C(=O)c2cc(NS(=O)(=O)c3ccccc3)ccc2O[C@@H](C)CCCCO[C@@H]1CN(C)S(=O)(=O)c1ccc(F)cc1	-1	22*	.	.	5	-2
C[C@H](CO)N1C[C@H](C)[C@H](CN(C)C(=O)NC2CCCCC2)Oc2c(NC(=O)C3CCCCC3)cccc2C1=O	1	-2	.	.	-1	-9
COc1ccc(S(=O)(=O)N(CC(C)C)CC(C)C)c2cccnc12	-4	-1	.	-1	2	57*
C[C@@H]1CN([C@@H](C)CO)C(=O)Cc2cc(NC(=O)CCN3CCOCC3)ccc2O[C@@H]1CN(C)Cc1ccncc1	19	16*	.	.	1	4
COc1ccc(S(=O)(=O)Nc2ccc3c(c2)CC(=O)N([C@H](C)CO)C[C@H](C)[C@H](CN(C)C(=O)NC(C)C)O3)cc1	10	-5	.	.	0	64*
Cc1cccc(S(=O)(=O)N2C[C@H](O)COC[C@@H]3O[C@H](CC(=O)N4CCN(C)CC4)CC[C@H]32)c1	-16	1	.	.	2	-14
Cc1nc(N2[C@@H](C#N)[C@@H](c3ccccc3)[C@@H]2CO)sc1C	-3	1	.	.	-10	0
COc1ccc(NC(=S)Nc2cccc(C(C)=O)c2)cc1OC	-5	0	-3	-6	6	1

High-throughput results deposited in PubChem by Broad Institute.
